# GPR7 antag: GPR7 receptor antagonists, primary screen, cell-based, fluorescence, single concentration | Neuropeptides B/W receptor type 1 (Homo sapiens), P48145 | GPR7-expressing cells, fluorescence antagonist assay | inhibition, % at 4.4 µM | actives 1.1% (n = 290,000); in the data active = inhibition above about 16%, passing the limit was not always enough;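 also: cells stimulated with the agonist NPW; 0% = agonist with vehicle and 100% = vehicle without agonist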
# Target sequence (P48145 whole entry, looked up): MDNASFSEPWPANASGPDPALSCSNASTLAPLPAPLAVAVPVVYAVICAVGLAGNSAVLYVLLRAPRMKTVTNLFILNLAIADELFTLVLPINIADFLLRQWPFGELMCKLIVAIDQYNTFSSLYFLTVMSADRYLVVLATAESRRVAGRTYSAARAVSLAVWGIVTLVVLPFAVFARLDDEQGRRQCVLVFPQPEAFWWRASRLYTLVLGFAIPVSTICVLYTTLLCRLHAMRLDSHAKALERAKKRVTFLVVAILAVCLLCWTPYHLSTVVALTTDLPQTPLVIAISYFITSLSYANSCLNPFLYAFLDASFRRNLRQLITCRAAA
# GalR3 antag: GalR3 antagonists in HEK293 cells, primary screen, cell-based, fluorescence readout | inhibition, % at 3 µM | HEK293 GalR3-CNG cAMP membrane potential fluorescence; galR3 body fused to GalR1 C-terminus | AID 651719, 2012 | actives 0.44% (n = 360,000) | Galanin receptor type 3 (Homo sapiens), O60755;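 active = inhibition above the screen-wide average plus 3 SD, cut at about 13% in these data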;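 also: forskolin and galanin both at EC90 stimulate the cells; cAMP rise reported by CNG channel membrane potential dye signal; 0% = forskolin plus galanin with DMSO and 100% = forskolin alone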
# OX1R antag-1: OX1R (HCRTR1) antagonists, primary screen, fluorescence, CHO/OX1R cells, Fluo-8 calcium, orexin A; Orexin/Hypocretin receptor type 1 (Homo sapiens), O43613; actives 0.43% (n = 330,000); AID 434989, 2010; Fluo-8 calcium fluorescence; inhibition, % at 5 µM;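 active = inhibition above its plate's threshold, mean inhibition of all tested compounds on the plate plus 3 SD, cut at about 37% in these data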;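 also: 0% = orexin A challenge wells and 100% = SB-334867-A antagonist wells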
# CHO parental Ca: ATP-evoked calcium signal inhibitors, parental CHO, primary screen, counter-screen for OX1R antagonist project, cell-based, fluorescence, Fluo-8 calcium dye; parental CHO-K1, ATP-induced calcium, Fluo-8 fluorescence; inhibition, % at 5.6 µM; actives 0.63% (n = 330,000);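 active = inhibition above that plate's mean sample inhibition plus 3 SD, cut at about 26% in these data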;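 also: 0% = ATP-challenged DMSO wells and 100% = DMSO wells without ATP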
#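 test system = CHO parental line | reagent = ATP stimulus | measured by = intracellular calcium via Fluo-8 no-wash fluorescent dye | control set = ATP and no-ATP DMSO wells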
# OX1R antag-2: antagonists of human orexin 1 receptor (OX1R); inhibition, % at 6.6 µM; OX1R-expressing cells, FRET antagonist read-out; Orexin/Hypocretin receptor type 1 (Homo sapiens), O43613; actives 1.8% (n = 330,000); in the data active = inhibition mostly above about 38%, no sharp cut-off; inactive = mostly below about 40%;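 also: 0% = agonist challenge alone and 100% = reference antagonist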
# GalR3 antag conf: GalR3 antagonist hit confirmation, cell-based, fluorescence, triplicate. shares compounds with GalR3 antag. HEK293 GalR3 CNG cAMP biosensor, membrane potential fluorescence; galR3 fused to GalR1 carboxy tail; challenged with forskolin and galanin at EC90. inhibition, % at 3 µM. actives 59% (n = 1,600);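 active = inhibition above the primary screen's cutoff, the mean inhibition of all screened compounds plus 3 SD, cut at about 13% in these data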;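 also: 0% = forskolin plus galanin and 100% = forskolin alone with DMSO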
# CNG parental: nonspecific cAMP agonists in parental HEK-CNG cells, counter-screen for GalR3 antagonist project, cell-based, fluorescence, high throughput; HEK293-CNG parental cells, cAMP membrane potential fluorescence; normalised: DMSO wells 0%, forskolin wells 100%; actives 10% (n = 1,600); activation, % at 3 µM; AID 652268, 2013; shares compounds with GalR3 antag; in the data active = activation above about 1.3%
# * marks the source's active call; other numbers are inactive results; · = no result shown. Rows were chosen to be rich in hits. Some 3.1% of all compounds tested hit in one or more screens of this group.
SMILES,GPR7 antag,GalR3 antag,OX1R antag-1,CHO parental Ca,OX1R antag-2,GalR3 antag conf,CNG parental
CCCCCn1c(=O)[nH]c2cc(C(=O)N3CCN(Cc4ccc5c(c4)OCO5)CC3)ccc2c1=O,19,99*,-11,-1,23,106*,-1
CN(Cc1cnc2nc(N)nc(N)c2n1)c1ccc(C(=O)NC(CCC(=O)O)C(=O)O)cc1 (centres undefined),·,1,·,·,·,·,·
Cc1ccccc1CCNC(=O)c1ccc(Cl)c(S(=O)(=O)N2CC(C)OC(C)C2)c1 (centres undefined),·,107*,-12,-28,13,92*,0
O=c1c2ccccc2nc2n1-c1ccccc1CCC2,-16,0,5,-14,7,·,·
CCCn1nc(C(=O)NNC(=O)CCCOc2ccc(OC)cc2)c2ccccc2c1=O,·,58*,-12,-37,7,44*,0
CC1CCCCN1C(=O)CN1CCN(S(=O)(=O)c2ccc(Br)cc2Cl)CC1 (centres undefined),·,0,-17,-22,4,·,·
CN1C(=S)N(c2cccnc2)C(=O)/C1=C\c1ccc(N(C)C)cc1,8,-9,·,·,·,·,·
O=C(CSc1nnc(-c2ccco2)c(-c2ccco2)n1)c1ccccc1,-8,13*,4,-16,16,2,0
CC1=CC2C3C(=O)N(c4ccccc4)C(=O)C3C1C(=O)C2(O)C(C)C (centres undefined),·,-6,·,·,·,·,·
O=C(CN1CCOCC1)Nc1ccc2c(c1)OCO2,-4,-4,-11,-4,24,·,·
Cc1ccc(C2C(C(=O)c3cccs3)=C(O)C(=O)N2c2nnc(C)s2)cc1 (centres undefined),8,13*,9,2,1,18*,0
CC(=O)N(c1ccc2oc(=O)sc2c1)S(=O)(=O)c1ccccc1,-8,1,-13,3,17,·,·
NC(=O)c1ncn([C@@H]2O[C@H](C(=O)N[C@H](Cc3c[nH]c4ccccc34)C(=O)N3CCN(C(=O)C4CC4)CC3)[C@@H](O)[C@H]2O)n1,·,-8,·,·,·,·,·
CC(=O)OC[C@]1(OC(C)=O)C[C@@]23CC[C@H]4[C@@](C)(CCC[C@@]4(C)C(=O)O)[C@@H]2CC[C@@H]1C3,1,-1,3,3,8,·,·
CN(C)c1ccc(N=Nc2ccc3ncccc3c2)cc1,·,-4,·,·,·,·,·
O=C(Nc1ccc(F)cc1)c1ccc(CN2CCc3ccccc3C2)cc1,14,103*,-21,-9,16,104*,0
COc1ccc(CC(=O)Nc2nc(-c3ccc(F)c(F)c3)cs2)cc1,4,-9,-23,7,13,·,·
Nc1nc(O)c(N=Nc2ccc(S(N)(=O)=O)cc2)c(=O)[nH]1,-1,0,·,·,·,·,·
O=C(NC(Nc1nc2ccc([N+](=O)[O-])cc2s1)(C(F)(F)F)C(F)(F)F)c1cccnc1,-1,52*,-2,6,59*,85*,1
COc1cc(CNC(C)C23CC4CC(CC(C4)C2)C3)ccc1OCC(=O)NC(C)(C)C (centres undefined),19,-12,-29,-8,13,·,·
CCc1cc(C(=O)NC2CCCc3c2cnn3-c2cccc(C)c2C)n(C)n1 (centres undefined),-2,99*,38,62*,60*,102*,0
CCc1cccc(OCC(=O)Nc2ccc(C)c(S(=O)(=O)N3CCCCCC3)c2)c1,·,87*,22,35*,34,80*,0
O=C(COC(=O)c1cccnc1)Nc1ccc2c(c1)OCO2,1,14*,-2,-10,4,-1,0
C=CCn1c(SCC(N)=O)nnc1-c1cccc(Br)c1,-6,-1,-5,-15,10,·,·

# High-throughput results: PubChem, The Scripps Research Institute Molecular Screening Center
